Source: the RNAGym collection of RNA variant scans (doi:10.1126/science.aae0568)
Variants at the floor of the assay were thinned out.

B1: tRNA (parent)
chain: GUUCCGUUGGCGUAAUGGUAACGCGUCUCCCUCCUAAGGAGAAGACUGCGGGUUCGAGUCCCGUACGGAACG

Variants of: B1
Assay: yeast fitness relative to wild type (ratio to wild type); higher = fitter; tRNA-Arg(CCU), competitive growth, 37 C, YPD
Method in brief: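 For this measurement, the tRNA-Arg(CCU) gene was varied by chemical synthesis at a 3% per-site mutation rate across 69 sites, and each variant was placed at the native genomic locus in Saccharomyces cerevisiae. The pooled strains went through a 24-hour competition in YPD at 37°C in six parallel replicates, with amplicons from start and end populations read by 100-nucleotide paired-end sequencing. Darwinian fitness relative to wild type followed from the change in each genotype's frequency. Genotypes needed ≥ 100 starting reads, and estimates < 0.5 were set to 0.5.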
GUUCCGUUGGCGUAAUGGUAACGCCUCUUCCUCCUAAGGAGAAGACUGCGGGUUCGAGUCCCGUACGGAACG [G25C C29U] gave a yeast fitness of 0.688.
In the case of GUUCCGUUGGCGUAAUGGUAACGCCUCUUCCUCCUAAGGAGAAGCCUGCGGGUUCGAAUCCCGUACGGAACG [G25C C29U A45C G58A], the yeast fitness is reported as ≤ 0.5.
For GUUCCGUUGGCGUAAUGGUAACGCCUCUUCCUCCUAAGGAGAAGACUGCGGGUUCGAGUCCCGUCCGGAUCG [G25C C29U A65C A70U], the yeast fitness was ≤ 0.5.
With GUUCCGUUGGCGUAAUGGUAACGCCUCUUUCUCCCAAGGCGAAGACUGCGGGUUCGAGUCCCGUACGGAACG [G25C C29U C30U U35C A40C] the yeast fitness was ≤ 0.5.
With GUUCCGUUGGCGUAAUGGUAACGCCUCUUCCUCGUAAGGAGAAGACUGCGGGUUCGAGUCCCGUACGGAACG [G25C C29U C34G] the yeast fitness was ≤ 0.5.
Work on GUUCCGUUGGCGUAAUGGUAACGCCUCUCUCUCCUAAGGAGAAGACUGCGGGUUCGAGUCCCGUACGGCACG [G25C C30U A69C] yielded a yeast fitness of 0.606.
With GUUCCGUUGGCGUAAUGGUAACGCCUCUCUCUCCUAAGGAGAAGACUGCGGGUUCGAGUCCCGUACGGACCG [G25C C30U A70C] the yeast fitness was 0.596.
Variant GUUCCGUUGGCGUAAUGGUAACGCCUCUCCAUCCUAAGGAGAAGACUGCGGGUUCGAGUCCCGUACGGAACG [G25C C31A] has a yeast fitness of 0.677.
Work on GUUCCGUUGGCGUAAUGGUAACGCCUCUCCAUCCUAAGGAGAAGACUGCGGGUUCGAGUCCCGUCCGGAACG [G25C C31A A65C] yielded a yeast fitness of 0.678.
With GUUCCGUUGGCGUAAUGGUAACGCCUCUCCAUCCUAAGGAGAAGACUGCGGGUUCGAGUCCCGUACGGCACG [G25C C31A A69C] the yeast fitness was 0.585.
In the case of GUUCCGUUGGCGUAAUGGUAACGCCUCUCCGUCCUAAGGAGAAGACUGCGGGUUCGAGUCCCGUACGGAACG [G25C C31G], the yeast fitness is reported as 0.704.
In the case of GUUCCGUUGGCGUAAUGGUAACGCCUCUCCGUCGUAAGGAGAAGACUGCGGGUUCGCGUCCCGUACGGAACG [G25C C31G C34G A57C], the yeast fitness is reported as ≤ 0.5.
Work on GUUCCGUUGGCGUAAUGGUAACGCCUCUCCGUCCUAAGGAGAAGACUGCGGGUUCGAGUCGCGUAGGGAACG [G25C C31G C61G C66G] yielded a yeast fitness of 0.674.
Work on GUUCCGUUGGCGUAAUGGUAACGCCUCUCCGUCCUAAGGAGAAGACUGCGGGUUCGAGUCCUGUACGGAACG [G25C C31G C62U] yielded a yeast fitness of 0.737.
GUUCCGUUGGCGUAAUGGUAACGCCUCUCCUUCCUAAGGAGAAGACUGCGGGUUCGAGUCCCGUUCGGAACG [G25C C31U A65U] showed a yeast fitness of 0.726.
In the case of GUUCCGUUGGCGUAAUGGUAACGCCUCUCCUACCUAAGGAGAAGACUGCGGGUUCGAGUCCCGUACGGAACG [G25C C31U U32A], the yeast fitness is reported as ≤ 0.5.
In the case of GUUCCGUUGGCGUAAUGGUAACGCCUCUCCCUACUAAGGAGACGACUGCGGGUUCGAGUCCCGUACGAAACG [G25C C33A A43C G68A], the yeast fitness is reported as ≤ 0.5.
GUUCCGUUGGCGUAAUGGUAACGCCUCUCCCUACUAAGGAGAAGACUGCGGGUUCGUGUCCCGUACGGUACG [G25C C33A A57U A69U] gave a yeast fitness of 0.548.
With GUUCCGUUGGCGUAAUGGUAACGCCUCUCCCUGCUAAGGAGACGACUGCGGGUUCGCGUCCCCUACGGAACG [G25C C33G A43C A57C G63C] the yeast fitness was ≤ 0.5.
In the case of GUUCCGUUGGCGUAAUGGUAACGCCUCUCCCUGCUAAGGAGAAGACUGCGGGUUCGAGUACCGUACGGAACG [G25C C33G C60A], the yeast fitness is reported as ≤ 0.5.
In the case of GUUCCGUUGGCGUAAUGGUAACGCCUCUCCCUUCUAAGGAGAAGACUGAGGGAUCGAGUCCCGUACGGAACG [G25C C33U C49A U53A], the yeast fitness is reported as ≤ 0.5.
With GUUCCGUUGGCGUAAUGGUAACGCCUCUCCCUCGUAAGGAGAAGACUGCGGGUUCGAGUCCCGUACGGAACG [G25C C34G] the yeast fitness was 0.551.
For GUUCCGUUGGCGUAAUGGUAACGCCUCUCCCUCGUAAGGAGAAGUCUGCGGGUUCGAGUCCCGUACGGAACG [G25C C34G A45U], the yeast fitness was ≤ 0.5.
For GUUCCGUUGGCGUAAUGGUAACGCCUCUCCCUCGUAAGGAGAAGACUGCGGGUUCGGGUCCCGUACGGAACG [G25C C34G A57G], the yeast fitness was ≤ 0.5.
With GUUCCGUUGGCGUAAUGGUAACGCCUCUCCCUCGUAAGGAGAAGACUGCGAGUUCGAGUCCCGUACGGAACG [G25C C34G G51A] the yeast fitness was ≤ 0.5.
For GUUCCGUUGGCGUAAUGGUAACGCCUCUCCCUCUUAUGGUGAAGACUGCGGGUUCGAGUCCCGUACGGAACG [G25C C34U A37U A40U], the yeast fitness was ≤ 0.5.
For GUUCCGUUGGCGUAAUGGUAACGCCUCUCCCUCUUAAGGAGAAGACUGCGGGUUCAAGUCCCGUACGGAACG [G25C C34U G56A], the yeast fitness was ≤ 0.5.
Variant GUUCCGUUGGCGUAAUGGUAACGCCUCUCCCUCCUAAGGAGAAGAAUGCGGGUUCGAAUCCCUUACGGAACG [G25C C46A G58A G63U] has a yeast fitness of 0.604.
Variant GUUCCGUUGGCGUAAUGGUAACGCCUCUCCCUCCUAAGGAGAAGACUGGGGGUUCGAGUCCCGUACGGAACG [G25C C49G] has a yeast fitness of 0.781.
Work on GUUCCGUUGGCGUAAUGGUAACGCCUCUCCCUCCUAAGGAGAAGACUGUGAGUUCGAGUCCCGUACGGAACG [G25C C49U G51A] yielded a yeast fitness of 0.568.
For GUUCCGUUGGCGUAAUGGUAACGCCUCUCCCUCCUAAGGAGAAGACUGUGAGUUCGAGUCCCGUCCGGCACG [G25C C49U G51A A65C A69C], the yeast fitness was ≤ 0.5.
GUUCCGUUGGCGUAAUGGUAACGCCUCUCCCUCCUAAGGAGAAGACUGUGGGUUCGAGUCCCAUACGGAACG [G25C C49U G63A] gave a yeast fitness of 0.83.
GUUCCGUUGGCGUAAUGGUAACGCCUCUCCCUCCUAAGGAGAAGACUGUGGGUGCGAGUCCCGUACGGAACG [G25C C49U U54G] gave a yeast fitness of 0.58.
With GUUCCGUUGGCGUAAUGGUAACGCCUCUCCCUCCUAAGGAGAAGACUGCGGGUUUGAGUCCCGUACGGAACG [G25C C55U] the yeast fitness was 0.916.
Work on GUUCCGUUGGCGUAAUGGUAACGCCUCUCCCUCCUAAGGAGAAGACUGCGGGUUUGAGUCCCGUACGGUACG [G25C C55U A69U] yielded a yeast fitness of 0.609.
Work on GUUCCGUUGGCGUAAUGGUAACGCCUCUCCCUCCUAAGGAGAAGACUGCGGGUUCGAGUGCCGUACGGAACG [G25C C60G] yielded a yeast fitness of 0.665.
Work on GUUCCGUUGGCGUAAUGGUAACGCCUCUCCCUCCUAAGGAGAAGACUGCGGGUUCGAGUCACGUACGGAACG [G25C C61A] yielded a yeast fitness of 0.75.
